This is an account of results in ChEMBL document CHEMBL1138762, “Novel cyclooxygenase-1 inhibitors discovered using affinity fingerprints” (J Med Chem, 2004).

As a reminder, the inhibition is the share of the control response that was lost under treatment. Low values mean little suppression, high ones strong suppression. The term IC50 denotes the concentration that inhibits the measured activity by half.

In experiment [1] the target is T1, Prostaglandin G/H synthase 1 (Ovis aries) (UniProt P05979).
T1 sequence (whole entry): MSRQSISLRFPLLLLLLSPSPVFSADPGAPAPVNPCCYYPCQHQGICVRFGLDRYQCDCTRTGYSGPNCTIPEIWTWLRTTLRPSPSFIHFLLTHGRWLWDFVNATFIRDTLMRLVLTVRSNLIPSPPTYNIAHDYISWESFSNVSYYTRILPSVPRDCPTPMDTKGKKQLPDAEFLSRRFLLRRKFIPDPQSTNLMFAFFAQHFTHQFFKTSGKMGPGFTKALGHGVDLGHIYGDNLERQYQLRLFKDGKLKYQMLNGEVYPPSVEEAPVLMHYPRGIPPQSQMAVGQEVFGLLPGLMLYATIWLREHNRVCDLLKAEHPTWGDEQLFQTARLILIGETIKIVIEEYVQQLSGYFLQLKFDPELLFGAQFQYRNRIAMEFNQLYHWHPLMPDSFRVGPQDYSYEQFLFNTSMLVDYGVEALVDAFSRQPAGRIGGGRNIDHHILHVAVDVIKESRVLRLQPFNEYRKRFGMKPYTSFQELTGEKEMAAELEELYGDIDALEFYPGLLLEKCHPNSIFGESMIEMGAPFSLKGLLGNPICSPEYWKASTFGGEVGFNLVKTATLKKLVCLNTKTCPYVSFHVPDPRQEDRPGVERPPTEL
Description: In vitro inhibitory activity against ovine cyclooxygenase-1 (COX-1) at 200 uM; Inactive.

In experiment [2] the target is T2, Prostaglandin G/H synthase 1 (Ovis aries, UniProt P05979).
T2 sequence (P05979 whole entry): T1 sequence (whole entry)
Description: In vitro inhibitory activity against ovine cyclooxygenase-1 (COX-1). The gist of the method: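 Ovine COX-1 (0.17 unit/μL final) with heme (1 μM final) in Tris-HCl pH 8 buffer, preincubated with compound 10 min at room temperature. Started with saturating TMPD, then arachidonic acid to 10 μM, 5 min at room temperature. Absorbance increase at 590 nm. Half-log steps over −log[M] 9.0–3.5, DMSO 3% final. IC50 from nonlinear Hill fit, mean ± SEM of 2–5 determinations.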

In experiment [3] the target is T1, Prostaglandin G/H synthase 1 (Ovis aries). The settings on record: 200 uM.

Regarding `CCc1cccc2c3c([nH]c12)C(CC)(CC(=O)O)OCC3` (configuration not stated), in experiment [1], the inhibition is below 50%.

In experiment [1], `CC(C(=O)O)c1ccc(N2CC=CC2)c(Cl)c1` (configuration not stated) yielded an inhibition below 50%.

Regarding `CCCCC1C(=O)N(c2ccccc2)N(c2ccccc2)C1=O`, the inhibition in experiment [1] is below 50%.

The compound `CC(C)Cc1ccc(C(C)C(=O)O)cc1` (configuration not stated) had an inhibition in experiment [1] below 50%.

In experiment [1], `CC(C(=O)O)c1ccc(N2Cc3ccccc3C2=O)cc1` (configuration not stated) yielded an inhibition below 50%.

With `O=C(O)c1cc(-c2ccc(F)cc2F)ccc1O`, the inhibition in experiment [1] was below 50%.

`O=C(c1ccccc1)c1ccc(O)c(C(=O)c2ccccc2)c1O`: it took 6 µM to reach half-maximal inhibition in experiment [2] (IC50). This lies in the single-digit micromolar range.

On to `COc1c(O)ccc2c1oc1ccccc12`, for which, in experiment [2], 29 µM corresponded to half-maximal inhibition (IC50). This IC50 is about 4.8-fold higher than that of the compound before.

`CC(C(=O)O)c1cccc(C(=O)c2ccccc2)c1` (configuration not stated): in experiment [1], the inhibition was below 50%.

`O=C(O)Cc1ccccc1Nc1c(Cl)cccc1Cl`: in experiment [3], the inhibition is below 50%.

Regarding `CN1C(C(=O)Nc2ccccn2)=C(O)c2ccccc2S1(=O)=O`, the inhibition in experiment [1] is below 50%.

In experiment [1], `COc1ccc2cc([C@H](C)C(=O)O)ccc2c1` had an inhibition below 50%.

`COc1ccc2c(c1)c(CC(=O)O)c(C)n2C(=O)c1ccc(Cl)cc1` yielded an inhibition in experiment [1] below 50%.

Consider `O=C(Nc1ccccc1O)c1ccccc1Cl`, for which the IC50 in experiment [2] came to 69 µM.

Compound `COc1ccc2cc(CC(=O)O)ccc2c1` came in with an inhibition in experiment [1] below 50%.

Compound `Cc1cc(NC(=O)C2=C(O)c3ccccc3S(=O)(=O)N2C)no1` yielded an inhibition in experiment [1] below 50%.

In experiment [1], `COc1ccc2c(c1)c(CC(=O)OCC(=O)O)c(C)n2C(=O)c1ccc(Cl)cc1` showed an inhibition below 50%.
